ChEMBL document CHEMBL1140821, “Novel indole-3-sulfonamides as potent HIV non-nucleoside reverse transcriptase inhibitors (NNRTIs)” (Bioorg Med Chem Lett, 2008)
pIC50: −log10 of the molar value.

Assays:
[1] = Inhibition of HIV NL43 recombinant reverse transcriptase by scintillation proximity assay; set-up: species or system Human immunodeficiency virus
Summary of the method: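 Purified recombinant wild-type RT (NL_43) polymerase activity measured as 3H-dNTP incorporation, using a 500 nt heteropolymeric RNA template with biotinylated DNA primer. Read by scintillation proximity assay.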

[2] = tested on: Human immunodeficiency virus; assay: Antiviral activity against HIV 3B in MT4 cells assessed as inhibition of replication after 3 days in presence of 10% fetal bovine serum; assay type: functional; details: Human immunodeficiency virus 1, 3B, MT4, 72 h; read-out: CIC95
Summary of the method: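 MT4 cells infected overnight with wild-type H9IIIB virus (moi 0.01) without compound, washed, then cultured 3 days across a compound concentration range in 10% FBS. Replication read as p24 in culture supernatants. CIC95 = lowest concentration inhibiting replication by ≥95%.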

[3] = target: Human immunodeficiency virus type 1 reverse transcriptase (Human immunodeficiency virus 1, UniProt Q72547, K103N); assay: Inhibition of HIV NL43 recombinant reverse transcriptase K103N mutant by scintillation proximity assay
[4] = target: Human immunodeficiency virus type 1 reverse transcriptase (Human immunodeficiency virus 1, UniProt Q72547, Y181C); assay: Inhibition of HIV HXB2 recombinant reverse transcriptase Y181C mutant by scintillation proximity assay

| SMILES | pIC50 [1] | IC95 [2] [nM] | pIC50 [3] | pIC50 [4] |
| --- | --- | --- | --- | --- |
| NC(=O)c1[nH]c2ccc(Br)cc2c1S(=O)(=O)NC1CCCCC1 | 7.85 | 125 |  |  |
| NC(=O)c1[nH]c2ccc(Br)cc2c1S(=O)(=O)NC1CCC1 | 9.30 | 125 |  |  |
| O=C(NCc1ccccc1O)c1[nH]c2ccc(Br)cc2c1S(=O)(=O)N1CCCC1 | 8.62 | 23 | 7.51 | 8.03 |
| NC(=O)c1[nH]c2ccc(Cc3ccc(Cl)cn3)cc2c1S(=O)(=O)N1CCCC1 | 7.23 |  | 5.09 | < 5.00 |
| NC(=O)c1[nH]c2ccc(C3CC3)cc2c1S(=O)(=O)N1CCCC1 | 6.03 | 160 |  |  |
| NC(=O)c1[nH]c2ccc(Br)cc2c1S(=O)(=O)N1CCC(F)(F)CC1 | 8.35 | 410 |  |  |
| CCCNS(=O)(=O)c1c(C(N)=O)[nH]c2ccc(Br)cc12 | 7.72 | 160 |  |  |
| O=S(=O)(c1c(-c2nc3cccnc3[nH]2)[nH]c2ccc(Br)cc12)N1CCCC1 | 7.40 | 82 | 6.43 | 5.30 |
| O=C(NCc1ccncc1)c1[nH]c2ccc(Br)cc2c1S(=O)(=O)N1CCCC1 | 7.85 | < 7.8 | 6.77 | 8.20 |
| O=S(=O)(c1c(-c2nc3cccc(O)c3[nH]2)[nH]c2ccc(Br)cc12)N1CCCC1 | 8.00 | 82 | 7.32 | 6.09 |
| O=S(=O)(c1c(-c2ncc(-c3ccccc3)[nH]2)[nH]c2ccc(Br)cc12)N1CCCC1 | 7.96 | 67 | 6.82 | < 5.04 |
| O=C(NCc1c(F)cccc1Cl)c1[nH]c2ccc(Br)cc2c1S(=O)(=O)N1CCCC1 | 8.42 | 25 | 7.70 | 7.80 |
| COc1ccc2nc(-c3[nH]c4ccc(Br)cc4c3S(=O)(=O)N3CCCC3)[nH]c2c1 | 7.35 | 400 | 6.82 | 5.29 |
| O=C(NCCO)c1[nH]c2ccc(Br)cc2c1S(=O)(=O)N1CCCC1 | 7.82 | 625 | 5.55 | 8.16 |
| NC(=O)c1[nH]c2ccc(Br)cc2c1S(=O)(=O)NC1CCC(F)(F)C1 (centres undefined) | 9.70 | 140 |  |  |
| O=C(NCc1ccnc2ccccc12)c1[nH]c2ccc(Br)cc2c1S(=O)(=O)N1CCCC1 | 8.51 | 82 | 7.60 | 7.20 |
| CCC(O)c1cnc(-c2[nH]c3ccc(Br)cc3c2S(=O)(=O)N2CCCC2)[nH]1 (centres undefined) | 8.06 | 50 | 7.21 | 5.59 |

| SMILES | pIC50 [1] | IC95 [2] [nM] | pIC50 [3] | pIC50 [4] |
| --- | --- | --- | --- | --- |
| O=C(NCc1cncs1)c1[nH]c2ccc(Br)cc2c1S(=O)(=O)N1CCCC1 | 8.21 | 16 | 7.03 | 8.22 |
| NC(=O)c1[nH]c2ccc(-c3cccnc3)cc2c1S(=O)(=O)N1CCCC1 | 5.66 | 310 |  |  |
| Cc1cnc(-c2[nH]c3ccc(Br)cc3c2S(=O)(=O)N2CCCC2)[nH]1 | 8.51 | < 7.8 | 7.38 | 7.60 |
| NC(=O)c1[nH]c2ccc(Br)cc2c1S(=O)(=O)N1CCCCC1 | 8.24 | 16 |  |  |
| O=C(NCc1nccs1)c1[nH]c2ccc(Br)cc2c1S(=O)(=O)N1CCCC1 | 8.55 | < 7.8 | 6.55 | 6.70 |
| O=C(NCc1ccn[nH]1)c1[nH]c2ccc(Br)cc2c1S(=O)(=O)N1CCCC1 | 8.60 | < 7.8 | 6.59 | 6.08 |
| NC(=O)c1[nH]c2ccc(Cl)cc2c1S(=O)(=O)c1ccccc1 [L-737126] | 8.52 |  | 6.94 | 7.15 |
| CCC(OC)c1cnc(-c2[nH]c3ccc(Br)cc3c2S(=O)(=O)N2CCCC2)[nH]1 (centres undefined) | 7.80 | 100 | 6.96 | 6.62 |
| NC(=O)c1[nH]c2ccc(Br)cc2c1S(=O)(=O)NC1CCCC1 | 7.74 | 125 |  |  |
| Cc1cnc(-c2[nH]c3ccc(Cl)cc3c2S(=O)(=O)c2ccccc2)[nH]1 | 8.30 | 12 |  |  |
| O=S(=O)(c1c(-c2nc3ccc(F)cc3[nH]2)[nH]c2ccc(Br)cc12)N1CCCC1 | 7.82 | 280 | 6.66 | 5.28 |
| NC(=O)c1[nH]c2ccc(-c3ccccc3)cc2c1S(=O)(=O)N1CCCC1 | 6.26 | 1300 |  |  |
| O=S(=O)(c1c(-c2nc3ccccc3[nH]2)[nH]c2ccc(Br)cc12)N1CCCC1 | 8.16 | 78 | 6.55 | 7.42 |
| NC(=O)c1[nH]c2ccc(Br)cc2c1S(=O)(=O)N1CCCC1 |  | < 7.8 | 5.00 | 6.92 |
| NC(=O)c1[nH]c2ccc(C#CC3CC3)cc2c1S(=O)(=O)N1CCCC1 | 6.37 | 630 |  |  |
| NC(=O)c1[nH]c2ccc(Cl)cc2c1S(=O)(=O)N1CCCC1 | 8.41 | < 7.8 | 5.71 | 7.32 |
| N#Cc1ccc2[nH]c(C(N)=O)c(S(=O)(=O)N3CCCC3)c2c1 | 8.04 | 16 | 5.64 | < 5.00 |
